According to ChEMBL document CHEMBL4052826, “Design and Synthesis of Novel Reactive Oxygen Species Inducers for the Treatment of Pancreatic Ductal Adenocarcinoma” (J Med Chem, 2018):
Active and inactive are the calls of the source. The calls are words filed in the database; no cut-off is given here.

Legend:
[1] = Induction of compound aggregation
[2] = Induction of compound colloidal behavior
MIA PaCa-2 [3] = assay: Induction of reactive oxygen species generation in human MIAPaCa2 cells assessed as upregulation of HMOX1 gene expression after 4 hrs by Bru-seq analysis; type: functional, cell-based
MIA PaCa-2 [4] = assay: Induction of unfolded protein response in human MIAPaCa2 cells assessed as upregulation of DDIT3 gene expression after 4 hrs by Bru-seq analysis; type: functional, cell-based
MIA PaCa-2 [5] = assay: Induction of unfolded protein response in human MIAPaCa2 cells assessed as upregulation of HSPA5 gene expression after 4 hrs by Bru-seq analysis; type: functional, cell-based
Summary of the method: (§1)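 Nascent RNA sequencing (Bru-seq): 4×10^6 MIA PaCa-2 cells seeded in 10 cm dishes, treated next day for 4 h with drug or DMSO. Bromouridine (2 mM final) added for the last 30 min. Total RNA taken in TRIZOL; labeled RNA immunocaptured, converted to cDNA libraries and deep sequenced. Signal compared with DMSO-treated cells.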

MIA PaCa-2 [6] = assay: Induction of unfolded protein response in human MIAPaCa2 cells assessed as upregulation of GRP78 expression at 2 uM by Western blot analysis; type: functional, cell-based; settings: TDE = time-dependent effect
Summary of the method: (§2)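 Immunoblotting. Cells (4×10^5) in 60 mm dishes were treated, lysed 30 min at 4°C and quantified by BCA. 40 μg protein was run on SDS-PAGE and transferred to PVDF. Primary antibodies (1:1000) incubated overnight at 4°C, then Dylight 800 secondary, with fluorescent scanning. Bands were normalized to GAPDH or actin loading controls. Mean ± SD, three independent experiments, Student's t-test.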

PANC-1 [7] = assay: Induction of unfolded protein response in human PANC1 cells assessed as upregulation of CHOP expression at 2 uM by Western blot analysis; type: functional, cell-based; settings: TDE = time-dependent effect
Summary of the method: (§3)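 Cells (4×10^5) seeded in 60 mm dishes, cultured in RPMI1640 with 10% FBS, 5% CO2, 37°C, then compound-treated. Lysed 30 min at 4°C, BCA-quantified, 40 μg protein resolved by SDS-PAGE, transferred to PVDF, probed overnight at 4°C with primary antibodies (1:1000; GAPDH or actin loading control), then Dylight 800 secondary; fluorescence scanned. Bands normalized to loading control; mean ± SD, three independent experiments.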

BXPC-3 [8] = assay: Induction of unfolded protein response in human BxPC3 cells assessed as upregulation of CHOP expression at 2 uM by Western blot analysis; type: functional, cell-based; settings: TDE = time-dependent effect; summary of the method: as §2
PANC-1 [9] = assay: Induction of unfolded protein response in human PANC1 cells assessed as upregulation of GRP78 expression at 2 uM by Western blot analysis; type: functional, cell-based; settings: TDE = time-dependent effect; summary of the method: as §3
BXPC-3 [10] = assay: Induction of unfolded protein response in human BxPC3 cells assessed as upregulation of GRP78 expression at 2 uM by Western blot analysis; type: functional, cell-based; settings: TDE = time-dependent effect; summary of the method: as §2
MIA PaCa-2 [11] = assay: Induction of reactive oxygen species generation in human MIAPaCa2 cells assessed as upregulation of HO-1 expression at 2 uM after 4 to 24 hrs by Western blot analysis; type: functional, cell-based; summary of the method: as §2
PANC-1 [12] = assay: Induction of reactive oxygen species generation in human PANC1 cells assessed as upregulation of HO-1 expression at 2 uM after 4 to 24 hrs by Western blot analysis; type: functional, cell-based; summary of the method: as §2
BXPC-3 [13] = assay: Induction of reactive oxygen species generation in human BxPC3 cells assessed as upregulation of NQO1 expression at 2 uM after 4 to 24 hrs by Western blot analysis; type: functional, cell-based; summary of the method: as §2
MIA PaCa-2 [14] = assay: Induction of apoptosis signaling in human MIAPaCa2 cells at 5 times IC50 after 4 hrs by IPA analysis; type: functional, cell-based
MIA PaCa-2 [15] = assay: Downregulation of Sp3 gene expression in human MIAPaCa2 cells at IC50 to 5 times IC50 after 4 hrs by Bru-seq analysis; type: functional, cell-based
MIA PaCa-2 [16] = assay: Inhibition of mtDNA transcription from HSP1 promoter in human MIAPaCa2 cells at 5 times IC50 after 4 hrs by Bru-seq analysis; type: functional, cell-based; summary of the method: as §1
Mus musculus [17] = assay: Toxicity in NOD/SCID mouse xenografted with human MIAPaCa2 cells assessed as weakness at 5 mg/kg, ip administered 5 times a week until day 44; type: organism-based; settings: in vivo
Summary of the method: (§4)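 Subcutaneous flank MIA PaCa-2 xenografts (2.0×10^6 cells) in 6-week NOD/SCID mice, randomized at 65 mm3 (n=5/group: vehicle or drug). Dosed ip in 5% DMSO/60% propylene glycol/35% saline, five days on/two off, to day 44. Body weight tracked and mice watched for weakness, weight loss or lethargy; mean ± SEM.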

Mus musculus [18] = assay: Toxicity in NOD/SCID mouse xenografted with human MIAPaCa2 cells assessed as body weight loss at 5 mg/kg, ip administered 5 times a week until day 44; type: organism-based; settings: in vivo; summary of the method: as §4
Mus musculus [19] = assay: Toxicity in NOD/SCID mouse xenografted with human MIAPaCa2 cells assessed as lethargy at 5 mg/kg, ip administered 5 times a week until day 44; type: organism-based; settings: in vivo; summary of the method: as §4
Mus musculus [20] = assay: Toxicity in NOD/SCID mouse xenografted with human MIAPaCa2 cells assessed as microscopic changes in liver at 5 mg/kg, ip administered 5 times a week until day 44 by hematoxylin and eosin staining-based inverted microscopic method; type: organism-based; settings: in vivo
Summary of the method: (§5)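 Necropsy after the 44-day ip course in MIA PaCa-2 xenograft-bearing NOD/SCID mice: heart, kidney, liver, lung, spleen and pancreas fixed in 10% neutral buffered formalin, paraffin-embedded, sectioned and stained with hematoxylin and eosin. Sections examined by inverted microscope at 20X, compared with vehicle-treated animals.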

Mus musculus [21] = assay: Toxicity in NOD/SCID mouse xenografted with human MIAPaCa2 cells assessed as microscopic changes in heart at 5 mg/kg, ip administered 5 times a week until day 44 by hematoxylin and eosin staining-based inverted microscopic method; type: organism-based; settings: in vivo; summary of the method: as §5
Mus musculus [22] = assay: Toxicity in NOD/SCID mouse xenografted with human MIAPaCa2 cells assessed as microscopic changes in lung at 5 mg/kg, ip administered 5 times a week until day 44 by hematoxylin and eosin staining-based inverted microscopic method; type: organism-based; settings: in vivo; summary of the method: as §5
Mus musculus [23] = assay: Toxicity in NOD/SCID mouse xenografted with human MIAPaCa2 cells assessed as microscopic changes in spleen at 5 mg/kg, ip administered 5 times a week until day 44 by hematoxylin and eosin staining-based inverted microscopic method; type: organism-based; settings: in vivo; summary of the method: as §5
Mus musculus [24] = assay: Toxicity in NOD/SCID mouse xenografted with human MIAPaCa2 cells assessed as body weight loss at 5 mg/kg, ip administered 5 times a week co-administered with gemcitabine at 15 mg/kg administered once a week for 48 days; type: organism-based; settings: in vivo, 1152 h
Summary of the method: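 MIA PaCa-2 xenografted NOD/SCID mice randomized at 75 mm3 into vehicle (n=4), single-agent (n=3 each) and combination (n=3) arms. Drug given at 5 mg/kg five times a week, gemcitabine at 15 mg/kg once a week, over a 48-day period. Body weight followed; mean ± SEM.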

BXPC-3 [25] = assay: Cytotoxicity against human BxPC3 cells assessed as decrease in cell proliferation after 72 hrs by MTT assay; type: functional, cell-based; settings: BXPC-3, 72 h
Summary of the method: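 MTT assay. Cells (3000–8000/well) attached overnight in RPMI1640 with 10% FBS; the GR line was kept with 200 nM gemcitabine. Serial dilutions (30 nM–10 μM for most lines) were applied for 72 h. MTT was added at a final 300 μg/mL for 3 h at 37°C, formazan was dissolved in DMSO and A570 read. Inhibition = (1 − OD treated/OD control) × 100. IC50 given as mean ± SD, three independent experiments.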

For `O=C1C(Nc2ccc(-c3ccccc3)cc2)=CC(=O)c2ncncc21`, the Activity [1] was “Active”, the Activity [2] was “Active” and the Activity (MIA PaCa-2 [3]) was “Dose-dependent effect”. The Activity (MIA PaCa-2 [4]) was “Dose-dependent effect”, the Activity (MIA PaCa-2 [5]) was “Dose-dependent effect” and the Activity (MIA PaCa-2 [6]) was “Tde”. For the same molecule, the Activity (PANC-1 [7]) was “Tde”, the Activity (BXPC-3 [8]) was “Tde” and the Activity (PANC-1 [9]) was “Tde”. For the same molecule, the Activity (BXPC-3 [10]) was “Tde”, the Activity (MIA PaCa-2 [11]) was “Active” and the Activity (PANC-1 [12]) was “inactive”. The Activity (BXPC-3 [13]) was “inactive”, the Activity (MIA PaCa-2 [14]) was “Active” and the Activity (MIA PaCa-2 [15]) was “inactive”. The inhibition (MIA PaCa-2 [16]) was “inactive”, the Activity (Mus musculus [17]) was “Non-Toxic” and the Activity (Mus musculus [18]) was “Non-Toxic”. The Activity (Mus musculus [19]) was “Non-Toxic”, the Activity (Mus musculus [20]) was “Non-Toxic” and the Activity (Mus musculus [21]) was “Non-Toxic”. For the same molecule, the Activity (Mus musculus [22]) was “Non-Toxic”, the Activity (Mus musculus [23]) was “Non-Toxic” and the Activity (Mus musculus [24]) was “Non-Toxic”. The IC50 (BXPC-3 [25]) was 500 nM.
